Results: ChEMBL document CHEMBL3272103, “Synthesis and central nervous system evaluation of some 5-alkoxy-3H-1,4-benzodiazepin-2(1H)-ones” (J Med Chem, 1977)

Experiments:
[1] = Acute toxicity in ip dosed Wistar rat measured 2 hrs post dose; assay type: organism-based; details: in vivo
Mus musculus [2] = experiment: CNS depressant activity in ip dosed mouse assessed as ataxia; assay type: functional
Summary of the method: (§1)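 Behavioral observation in ip-dosed mice per a modified literature method, scoring ataxia, docility or loss of righting reflex. Ten animals per dose; ED50 in mg/kg ip.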

Mus musculus [3] = experiment: CNS depressant activity in ip dosed mouse assessed as docility; assay type: functional; summary of the method: as §1
Mus musculus [4] = experiment: CNS depressant activity in ip dosed mouse assessed as loss of righting reflex; assay type: functional; summary of the method: as §1
Mus musculus [5] = experiment: Anticonvulsant activity in ip dosed mouse assessed as inhibition of N-sulfamoylhexahydroazepine-induced seizure; assay type: functional
Summary of the method: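 Mice dosed ip with test compound, then challenged with the convulsant N-sulfamoylhexahydroazepine; protection against seizures scored per a literature method. Ten animals per dose; ED50 derived in mg/kg ip.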

Mus musculus [6] = experiment: CNS depressant activity in mouse assessed as reduction in amphetamine-induced locomotor activity at 75 mg/kg, ip; assay type: functional; set-up: scale not given: the % may be the effect or the level left; details: route intraperitoneal
Summary of the method: (§2)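 Locomotor activity of mice recorded in photocell activity cages after dl-amphetamine 4.0 mg/kg ip plus test compound ip at the stated dose. Five mice per group; result given as % change in activity.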

Mus musculus [7] = experiment: CNS depressant activity in ip dosed mouse assessed as reinduction of anesthesia measured as loss of righting reflex compound administered immediately post recovery from hexobarbital anesthesia; assay type: functional
Mus musculus [8] = experiment: CNS depressant activity in mouse assessed as reduction in amphetamine-induced locomotor activity at 51.2 mg/kg, ip; assay type: functional; set-up: scale not given: the % may be the effect or the level left; details: route intraperitoneal; summary of the method: as §2
Mus musculus [9] = experiment: CNS depressant activity in ip dosed mouse assessed as induction of neurologic deficit by rotarod test; assay type: functional
Summary of the method: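 Rotarod test per a literature method in ip-dosed mice; failure scored as neurological deficit. Ten animals per dose; ND50 in mg/kg ip.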

Mus musculus [10] = experiment: CNS depressant activity in mouse assessed as reduction in amphetamine-induced locomotor activity at 50 mg/kg, ip; assay type: functional; set-up: scale not given: the % may be the effect or the level left; details: route intraperitoneal
Summary of the method: (§3)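 Mice given test compound ip alongside dl-amphetamine 4.0 mg/kg ip; locomotor activity recorded in photocell activity cages, five mice per group; expressed as % change in activity.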

Mus musculus [11] = experiment: CNS depressant activity in mouse assessed as reduction in amphetamine-induced locomotor activity at 100 mg/kg, ip; assay type: functional; set-up: scale not given: the % may be the effect or the level left; details: route intraperitoneal; summary of the method: as §2
Mus musculus [12] = experiment: CNS depressant activity in mouse assessed as reduction in amphetamine-induced locomotor activity at 25.6 mg/kg, ip; assay type: functional; set-up: scale not given: the % may be the effect or the level left; details: route intraperitoneal; summary of the method: as §2
Mus musculus [13] = experiment: CNS depressant activity in mouse assessed as reduction in amphetamine-induced locomotor activity at 150 mg/kg, ip; assay type: functional; set-up: scale not given: the % may be the effect or the level left; details: route intraperitoneal; summary of the method: as §2
Mus musculus [14] = experiment: CNS depressant activity in mouse assessed as reduction in amphetamine-induced locomotor activity at 18.8 mg/kg, ip; assay type: functional; set-up: scale not given: the % may be the effect or the level left; details: route intraperitoneal; summary of the method: as §2
Mus musculus [15] = experiment: CNS depressant activity in mouse assessed as reduction in amphetamine-induced locomotor activity at 1.5 mg/kg, ip; assay type: functional; set-up: scale not given: the % may be the effect or the level left; details: route intraperitoneal; summary of the method: as §3

Structure (SMILES): CCOC1=NCC(=O)N(CC)c2ccc(Cl)cc21
- LD50 at 2 h [1]: 600 mg/kg
- ED50 (Mus musculus [2]): 100 mg/kg
- ED50 (Mus musculus [3]): 100 mg/kg
- ED50 (Mus musculus [4]): 600 mg/kg
- ED50 (Mus musculus [5]): > 75 mg/kg
- Activity (Mus musculus [6]): 5%
- ED50 (Mus musculus [7]): 21.8 mg/kg

Structure (SMILES): CCOC1=NCC(=O)N(C)c2ccc(C)cc21
- LD50 at 2 h [1]: 300 mg/kg
- ED50 (Mus musculus [2]): 133 mg/kg
- ED50 (Mus musculus [3]): 137 mg/kg
- ED50 (Mus musculus [4]): 141 mg/kg
- ED50 (Mus musculus [5]): > 102 mg/kg
- Activity (Mus musculus [8]): 44%
- ED50 (Mus musculus [9]): 87.6 mg/kg
- ED50 (Mus musculus [7]): 18.4 mg/kg

Structure (SMILES): CN1C(=O)CN=C(OCCBr)c2cc(Cl)ccc21
- ED50 (Mus musculus [5]): > 102 mg/kg
- ED50 (Mus musculus [7]): > 102 mg/kg

Structure (SMILES): CN1C(=O)CN=C(c2ccccc2)c2cc(Cl)ccc21 [DIAZEPAM]
- ED50 (Mus musculus [2]): 21.9 mg/kg
- ED50 (Mus musculus [3]): 4.1 mg/kg
- ED50 (Mus musculus [4]): 8.9 mg/kg
- ED50 (Mus musculus [5]): 1.1 mg/kg
- Activity (Mus musculus [10]): 8%
- ED50 (Mus musculus [9]): 5.2 mg/kg
- ED50 (Mus musculus [7]): 1.6 mg/kg

Structure (SMILES): CN1C(=O)CN=C(OCC(Cl)Cl)c2cc(Cl)ccc21
- ED50 (Mus musculus [5]): 128 mg/kg
- ED50 (Mus musculus [7]): 143 mg/kg

Structure (SMILES): CCOC1=NCC(=O)N(C)c2cc(Cl)ccc21
- LD50 at 2 h [1]: 600 mg/kg
- ED50 (Mus musculus [2]): 67.7 mg/kg
- ED50 (Mus musculus [3]): 56.5 mg/kg
- ED50 (Mus musculus [4]): 74.4 mg/kg
- ED50 (Mus musculus [5]): 29.9 mg/kg
- Activity (Mus musculus [8]): 50%
- ED50 (Mus musculus [9]): 61.8 mg/kg
- ED50 (Mus musculus [7]): 38.4 mg/kg

Structure (SMILES): C=CCOC1=NCC(=O)N(C)c2ccc(Cl)cc21
- ED50 (Mus musculus [5]): 63.9 mg/kg
- Activity (Mus musculus [8]): 55%
- ED50 (Mus musculus [7]): 54.4 mg/kg

Structure (SMILES): CCOC1=NCC(=O)N(C)c2ccc([N+](=O)[O-])cc21
- LD50 at 2 h [1]: 600 mg/kg
- ED50 (Mus musculus [2]): 42.5 mg/kg
- ED50 (Mus musculus [3]): 11.3 mg/kg
- ED50 (Mus musculus [4]): 37.5 mg/kg
- ED50 (Mus musculus [5]): 87.8 mg/kg
- Activity (Mus musculus [8]): 27%
- ED50 (Mus musculus [9]): 15.8 mg/kg
- ED50 (Mus musculus [7]): 9 mg/kg

Structure (SMILES): Cc1ccc2c(c1)C(=O)NCC(=O)N2C
- ED50 (Mus musculus [5]): > 102 mg/kg
- Activity (Mus musculus [8]): 62%
- ED50 (Mus musculus [7]): > 102 mg/kg

Structure (SMILES): CC(OC1=NCC(=O)N(C)c2ccc(Cl)cc21)C(F)(F)F (configuration not stated)
- LD50 at 2 h [1]: 300 mg/kg
- ED50 (Mus musculus [2]): 250 mg/kg
- ED50 (Mus musculus [3]): 130 mg/kg
- ED50 (Mus musculus [4]): 288 mg/kg
- ED50 (Mus musculus [5]): 100 mg/kg
- ED50 (Mus musculus [9]): 123 mg/kg
- ED50 (Mus musculus [7]): > 200 mg/kg
- Activity (Mus musculus [11]): 73%

Structure (SMILES): COC1=NCC(=O)N(C)c2ccc(Cl)cc21
- LD50 at 2 h [1]: > 200 mg/kg
- ED50 (Mus musculus [2]): 68 mg/kg
- ED50 (Mus musculus [3]): 59.3 mg/kg
- ED50 (Mus musculus [4]): 300 mg/kg
- ED50 (Mus musculus [5]): > 50 mg/kg
- Activity (Mus musculus [10]): 50%
- ED50 (Mus musculus [7]): 16.5 mg/kg

Structure (SMILES): CN1C(=O)CNC(=O)c2cc([N+](=O)[O-])ccc21
- ED50 (Mus musculus [5]): > 102 mg/kg
- Activity (Mus musculus [8]): 51%
- ED50 (Mus musculus [7]): > 102 mg/kg

Structure (SMILES): CN1C(=O)CN=C(OCC(F)(F)F)c2cc(Cl)ccc21
- ED50 (Mus musculus [5]): > 102 mg/kg
- Activity (Mus musculus [8]): 48%
- ED50 (Mus musculus [7]): > 102 mg/kg

Structure (SMILES): CCCOC1=NCC(=O)N(C)c2ccc(Cl)cc21
- LD50 at 2 h [1]: > 400 mg/kg
- ED50 (Mus musculus [2]): 52.5 mg/kg
- ED50 (Mus musculus [3]): 93.1 mg/kg
- ED50 (Mus musculus [4]): 78.1 mg/kg
- ED50 (Mus musculus [5]): 38.2 mg/kg
- Activity (Mus musculus [8]): 50%
- ED50 (Mus musculus [7]): 19.2 mg/kg

Structure (SMILES): CN1C(=O)CNC(=O)c2cc(Cl)cc([N+](=O)[O-])c21
- ED50 (Mus musculus [5]): > 102 mg/kg
- Activity (Mus musculus [8]): 24%
- ED50 (Mus musculus [7]): > 102 mg/kg

Structure (SMILES): CN1C(=O)CN=C(Oc2ccccc2)c2cc(Cl)ccc21
- ED50 (Mus musculus [5]): 50.1 mg/kg
- Activity (Mus musculus [8]): 68%
- ED50 (Mus musculus [7]): > 102 mg/kg

Structure (SMILES): C#CCOC1=NCC(=O)N(C)c2ccc(Cl)cc21
- LD50 at 2 h [1]: 138 mg/kg
- ED50 (Mus musculus [2]): 22.7 mg/kg
- ED50 (Mus musculus [3]): 20.8 mg/kg
- ED50 (Mus musculus [4]): 28.5 mg/kg
- ED50 (Mus musculus [5]): > 25 mg/kg
- ED50 (Mus musculus [7]): 22.9 mg/kg
- Activity (Mus musculus [12]): 44%

Structure (SMILES): Cc1cc(Cl)ccc1OC1=NCC(=O)N(C)c2ccc(Cl)cc21
- ED50 (Mus musculus [5]): > 102 mg/kg
- Activity (Mus musculus [8]): 36%
- ED50 (Mus musculus [7]): > 102 mg/kg

Structure (SMILES): CCOC1=NCC(=O)N(c2ccccc2)c2ccc(Cl)cc21
- LD50 at 2 h [1]: 650 mg/kg
- ED50 (Mus musculus [2]): 300 mg/kg
- ED50 (Mus musculus [3]): 300 mg/kg
- ED50 (Mus musculus [4]): 300 mg/kg
- ED50 (Mus musculus [5]): > 150 mg/kg
- Activity (Mus musculus [13]): 50%
- ED50 (Mus musculus [7]): > 150 mg/kg

Structure (SMILES): CN1C(=O)CNC(=O)c2ccc(Cl)cc21
- ED50 (Mus musculus [5]): > 102 mg/kg
- Activity (Mus musculus [8]): 30%
- ED50 (Mus musculus [7]): > 102 mg/kg

Structure (SMILES): CCOC1=NCC(=O)N(C)c2c1cc(Cl)cc2[N+](=O)[O-]
- ED50 (Mus musculus [5]): > 102 mg/kg
- Activity (Mus musculus [8]): 19%
- ED50 (Mus musculus [7]): > 102 mg/kg

Structure (SMILES): CN1C(=O)CNC(=O)c2cc(Cl)ccc21
- ED50 (Mus musculus [5]): > 100 mg/kg
- ED50 (Mus musculus [7]): 39.4 mg/kg
- Activity (Mus musculus [11]): 75%

Structure (SMILES): CCOC1=NCC(=O)N(C)c2ccc(Cl)cc21
- LD50 at 2 h [1]: 300 mg/kg
- ED50 (Mus musculus [2]): 45.3 mg/kg
- ED50 (Mus musculus [3]): 42.8 mg/kg
- ED50 (Mus musculus [4]): 39.3 mg/kg
- ED50 (Mus musculus [5]): 35.2 mg/kg
- Activity (Mus musculus [14]): 93%
- ED50 (Mus musculus [9]): 68.5 mg/kg
- ED50 (Mus musculus [7]): 2.9 mg/kg

Structure (SMILES): O=C1CN=C(c2ccccc2)c2cc([N+](=O)[O-])ccc2N1 [NITRAZEPAM]
- LD50 at 2 h [1]: 733 mg/kg
- ED50 (Mus musculus [2]): 1.5 mg/kg
- ED50 (Mus musculus [3]): 1.5 mg/kg
- ED50 (Mus musculus [4]): 1.5 mg/kg
- ED50 (Mus musculus [5]): 1 mg/kg
- Activity (Mus musculus [15]): 50%
- ED50 (Mus musculus [9]): 0.5 mg/kg
- ED50 (Mus musculus [7]): 0.8 mg/kg

Structure (SMILES): CN1C(=O)CN=C(Oc2ccccc2F)c2cc(Cl)ccc21
- LD50 at 2 h [1]: 650 mg/kg
- ED50 (Mus musculus [2]): 240 mg/kg
- ED50 (Mus musculus [3]): 240 mg/kg
- ED50 (Mus musculus [4]): 428 mg/kg
- ED50 (Mus musculus [5]): > 200 mg/kg
- Activity (Mus musculus [8]): 45%
- ED50 (Mus musculus [9]): 146 mg/kg
- ED50 (Mus musculus [7]): > 200 mg/kg
